# Hits are enriched below; roughly 5.4% of the tested compounds scored in any of these assays.
# CSC inhib = cancer stem cell inhibition | cancer stem cell-like cells viability, luminescence | inhibition, % at 7.5 µM | actives 1.1% (n = 300,000) | AID 2717; in the data active = inhibition above about 75%; inconclusive = no clear call, values can overlap the other calls; tested in HMLE shEcad cells
# SKKanGAS inh = blocks kanamycin growth of S. pyogenes SKKanGAS strain | BacTiter-Glo, 6 h | inhibition, % at 7.5 µM | actives 1.3% (n = 300,000) | AID 1662;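 active = mean replicate score, as percent of positive control median, at least 50; inconclusive = mean below 50 but one replicate at or above 50; inactive = mean and every replicate below 50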;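 also: strain carries kanamycin resistance gene driven by streptokinase promoter and grows in 40 µg/ml kanamycin; loss of luminescence reflects streptokinase promoter inhibition or plain growth inhibition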
# aSyn UTR inh = MLPCN primary screen, SNCA 5' untranslated region; alpha-synuclein 5'UTR reporter, inhibitor activity; inhibition, % (tested at 7.5 µM); actives 0.82% (n = 300,000); AID 1813; in the data active = inhibition above about 60%; inconclusive = no clear call, values can overlap the other calls;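 also: H4 neuroglioblastoma cells stably carrying SNCA 5'UTR luciferase fusion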
# Mdm2-MdmX inh = human Mdm2/MdmX binding inhibition; O15151+Q00987; SaOS-2 split-luciferase Mdm2/MdmX complementation, luminescence; inhibition, % at 8 µM; actives 3% (n = 330,000);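 active = inhibition of at least 50% at 8 µM in the primary screen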
# Target sequence (O15151 whole entry, looked up): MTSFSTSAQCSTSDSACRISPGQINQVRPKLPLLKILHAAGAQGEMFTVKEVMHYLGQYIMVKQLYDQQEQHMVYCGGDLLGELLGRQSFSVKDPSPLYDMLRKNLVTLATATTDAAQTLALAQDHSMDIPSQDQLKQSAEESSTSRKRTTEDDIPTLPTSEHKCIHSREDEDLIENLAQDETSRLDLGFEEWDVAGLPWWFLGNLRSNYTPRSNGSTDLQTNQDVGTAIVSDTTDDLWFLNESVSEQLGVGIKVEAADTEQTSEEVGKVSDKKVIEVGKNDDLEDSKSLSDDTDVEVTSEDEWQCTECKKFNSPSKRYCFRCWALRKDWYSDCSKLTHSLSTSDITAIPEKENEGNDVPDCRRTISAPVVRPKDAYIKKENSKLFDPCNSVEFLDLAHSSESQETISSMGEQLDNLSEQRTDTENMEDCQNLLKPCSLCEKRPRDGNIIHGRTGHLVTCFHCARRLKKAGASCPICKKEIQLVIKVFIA
# Target sequence (Q00987 whole entry, looked up): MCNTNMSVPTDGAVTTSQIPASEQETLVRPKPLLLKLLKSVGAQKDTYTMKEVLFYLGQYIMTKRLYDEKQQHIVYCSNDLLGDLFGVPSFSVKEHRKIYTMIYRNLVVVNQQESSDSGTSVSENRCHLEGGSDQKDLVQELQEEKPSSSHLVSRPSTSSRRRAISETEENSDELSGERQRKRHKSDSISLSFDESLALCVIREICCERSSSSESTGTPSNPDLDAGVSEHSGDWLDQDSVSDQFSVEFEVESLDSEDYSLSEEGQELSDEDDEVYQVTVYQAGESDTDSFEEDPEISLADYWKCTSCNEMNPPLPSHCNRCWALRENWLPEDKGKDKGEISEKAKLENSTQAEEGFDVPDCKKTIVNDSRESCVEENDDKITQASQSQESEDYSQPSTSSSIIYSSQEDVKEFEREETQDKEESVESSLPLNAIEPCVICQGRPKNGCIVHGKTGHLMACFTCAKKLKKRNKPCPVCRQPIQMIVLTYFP
# T cruzi inh = blocks replication of Trypanosoma cruzi; inhibition, % (test concentration not listed); T. cruzi beta-gal in NIH3T3, luminescence, 90 h; actives 1.4% (n = 300,000); AID 1885;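 active = mean inhibition across valid replicates above about 55%, limit read from the data; inconclusive = mean below that limit but half or more replicates reach it; inactive = mean below it, under half of replicates reach it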;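 also: signal also drops with host cell toxicity which is not excluded here; higher percent means less beta-gal luminescence so fewer parasites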
#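 Assay system: NIH/3T3 fibroblasts plus reporter T. cruzi. Amount: NIH/3T3 cells, 5,000 per well. Buffer or medium: DMEM, 2% fetal bovine serum. Doses: compound pinned at 50 nL/well, DMSO. Schedule: ≥90 h infection period, 3 h prior cell attachment. Signal: luminescent β-galactosidase signal after 60 min lysis. Read-out: parasite load inhibition, %.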
# Mdm2-MdmX conf = human Mdm2/MdmX binding inhibition, confirmed | inhibition, % at 8 µM | luminescent assay | shares compounds with Mdm2-MdmX inh | actives 55% (n = 10,000); in the data active = inhibition above about 40%
# Full FLuc ctr = counter-screen for Mdm2/MdmX inhibitors: full-length luciferase; shares compounds with Mdm2-MdmX inh; SaOS-2 full-length luciferase counterscreen, luminescence; inhibition, % at 8 µM; actives 77% (n = 6,200); AID 504607;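 active = mean inhibition at 8 µM reaching about 37%, which flags the compound as non-specific, limit read from the data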;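 also: p53-null SaOS-2 cells with luciferase driven by a doxycycline-inducible promoter; compound on cells about two nights before reading with doxycycline added after day one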
# Hits are given with their value; - = inactive; ? = inconclusive; . = not tested or not shown.
SMILES,CSC inhib,SKKanGAS inh,aSyn UTR inh,Mdm2-MdmX inh,T cruzi inh,Mdm2-MdmX conf,Full FLuc ctr
COc1ccc(N2CCc3c(C)nc4c(OC)cccc4c32)cc1,-,-,89.1,57.8,-,56.5,55.1
Cc1cc(=O)oc2c1ccc1oc(/C(=N/O)c3ccccc3)c(C)c12,-,-,-,58,-,-,.
COc1ccc(C2C(C#N)=C(N)Oc3c2ccc2cccnc32)cc1OC (stereo unspecified),-,-,-,81,-,78,60
CC(C)(C)NC(=O)CN(CCc1ccccc1)C(=O)c1csnn1,-,-,-,-,-,.,.
Cc1cc(=O)oc2cc(OCC(=O)c3ccc4c(c3)NC(=O)CO4)ccc12,-,-,-,64.8,-,54.4,108.9
COc1ccc(CC(=O)Nc2cc(C)ccn2)cc1,-,-,-,-,-,.,.
COC(=O)c1cc2ccsc2n1Cc1cccc(F)c1,-,-,-,-,-,.,.
Cc1csc(=O)n1CC(=O)OCc1nnc(-c2ccccc2)o1,-,-,-,-,-,.,.
O=C(Nc1cccc(-c2csc(Nc3cccc(C(F)(F)F)c3)n2)c1)c1cc([N+](=O)[O-])cc(C(F)(F)F)c1,-,77,-,64,-,-,.
COc1c(Br)cc([N+](=O)[O-])c(OC)c1C(=O)NC(=O)Nc1cc(Cl)cc(Cl)c1,.,-,-,85.2,-,78.8,85.4
COc1ccc(NC(=O)C(=O)NCCC2CCCCN2S(=O)(=O)c2cccs2)cc1 (stereo unspecified),-,-,-,52.5,-,73.3,74.8
O=Nc1c(O)n(Cc2ccc(Cl)cc2)c2ccccc12,-,-,-,50.8,-,-,.
Cc1occc1C(=O)/C(C#N)=C/c1ccc(O)c(Br)c1,-,-,-,-,-,.,.
O=C(COC(=O)c1ccc(F)c([N+](=O)[O-])c1)NC(=O)NCc1ccccc1,-,.,.,73,.,-,.
Nc1ncnc2c1ncn2C1CCCO1 (stereo unspecified),-,.,.,-,.,.,.
COc1ccc(NC(=O)CCN2C(=O)NC3(CCCC3)C2=O)cc1Cl,-,.,.,-,.,.,.
O=C(Nc1ccc2nc3n(c(=O)c2c1)CCCCC3)c1cc([N+](=O)[O-])ccc1F,?,-,-,98.1,-,79.3,-
Cc1ccc(-c2nc3ccccc3c(=O)n2O)cc1,-,-,-,-,-,.,.
COc1ccc(NC(=O)CNC(=O)c2sc3ccccc3c2Cl)c(OC)c1,.,.,.,77.2,.,-,.
CN(C)CCCN(C(=O)c1ccc2c(c1)CCCC2)c1nc2cc3c(cc2s1)OCO3,-,-,-,64.1,-,48.8,56.1
Cc1nn(-c2ccccc2)c(C)c1-c1nnc(-c2c(C)nn(-c3ccccc3)c2C)o1,-,57.0,-,56.0,-,-,.
Cc1ccc2nc(NC(=O)/C=C/c3ccc4c(c3)OCO4)sc2c1,-,-,-,78,-,-,.
COc1ccccc1N1CCN(S(=O)(=O)CCNC(=O)C23CC4CC(CC(C4)C2)C3)CC1,-,-,-,-,-,.,.
O=C(CSc1nnc2ccccn12)NCCc1ccc(Cl)cc1,-,-,-,-,-,.,.
O=C(CCN1C(=O)/C(=C\c2ccccc2Cl)SC1=S)N1CCN(c2ccccc2)CC1,-,-,-,98,-,80,42
SMILES,CSC inhib,SKKanGAS inh,aSyn UTR inh,Mdm2-MdmX inh,T cruzi inh,Mdm2-MdmX conf,Full FLuc ctr
CN1CCCN(C(=O)c2cc(-c3ccc(Cl)c(Cl)c3Cl)nc3ccccc23)CC1,-,-,-,53,-,-,76
O=C(Cc1cccc(C(F)(F)F)c1)Nc1cc(S(=O)(=O)N2CCOCC2)ccc1N1CCCC1,-,.,.,-,.,.,.
Cc1ccc(C(=O)NCC(=O)N2CCCCCCC2)cc1C,-,.,.,-,.,.,.
CCOc1ccc(C(=O)Nc2sc3c(c2C(=O)OC)CC(C)(C)NC3(C)C)cc1,-,-,-,77.8,-,47.9,60.4
Cc1ccccc1NC(=S)N/N=C/c1ccc(O)cc1O,-,-,-,-,-,.,.
CN1CCC(OC(=O)c2cccc(Br)c2)CC1,-,-,-,-,?,.,.
CCN1CCN(c2ncc(C(=O)Nc3cc(Cl)ccc3OC)c3ccccc23)CC1,-,-,-,54,-,-,.
OCCSc1c(F)c(SCCO)c(SCCO)c(F)c1SCCO,.,-,-,-,-,.,.
CCOc1c(Br)cc(CNc2ccc(N3CCOCC3)cc2)cc1OC,-,-,-,-,-,.,.
COc1ccc(Cc2nnc(N/N=C/c3ccc(O)cc3)[nH]c2=O)cc1OC,102.0,-,82.2,65.8,-,70.2,-
CCOC(=O)C1=NN(C(=O)c2ccccc2)C(O)(c2ccc(C)cc2)C1 (stereo unspecified),-,-,-,-,-,.,.
Clc1ccc(-n2ncc3c(N4CCCC4)ncnc32)cc1,-,-,92,51,-,66,168
Cn1c(CCc2ccccc2)n[nH]c1=S,-,-,-,-,-,.,.
CCN1CCN(c2ccc(S(=O)(=O)N3CCCCC3)cc2NC(=O)/C=C/c2ccc(OC(F)F)cc2)CC1,-,-,-,82,-,52,69
Cc1ccccc1OCc1occc1C(=O)Nc1cccc(-n2cnnn2)c1,-,-,-,59,-,47,47
C=CCC[C@H](Cc1ccc(F)cc1)C(=O)OC[C@H](C)NC(=O)[C@@H](CC=C)CC(=O)N[C@H](CO)Cc1ccccc1,-,.,.,-,.,.,.
COc1cc(Nc2c3ccccc3nc3ccccc23)cc(OC)c1OC,-,-,-,86,-,55,62
OCCN1CCN(c2ncnc3c2c(-c2ccccc2)cn3-c2ccc(Br)cc2)CC1,-,-,-,55.2,-,-,.
Cc1c(C(=O)N/N=C/c2ccc(N(C)C)cc2)[nH]c2ccc(Cl)cc12,-,-,73.5,64.7,-,51.3,69.2
CCCNC(=O)c1ccc2c(=O)c(O)c(-c3ccc(C)cc3)[nH]c2c1,-,-,68.6,57.6,-,51.1,47.6
CCCNC(=O)c1onc(CSc2ccc(Cl)cc2)c1C(=O)NC(C)C,-,-,-,-,-,.,.
COc1ccc(S(=O)(=O)N2CCCCC2)cc1C(C)C,-,.,.,-,.,.,.
CCn1c(SCC(=O)N2c3ccccc3CCc3ccccc32)nc2c1c(=O)n(C)c(=O)n2C,-,-,-,-,-,.,.
CCOC(=O)c1ccc2nc(CCC(=O)N[C@H](C(=O)OC)C(C)C)c(=O)n(CC)c2c1,.,-,-,-,-,.,.
CC(NC(=O)CCc1nc2cc(S(=O)(=O)N3CCOCC3)ccc2n1C)c1ccc(S(N)(=O)=O)cc1 (stereo unspecified),-,-,-,-,-,.,.
Cc1ccc(NC(=O)CCNS(=O)(=O)c2ccccc2F)cc1S(=O)(=O)N1CCOCC1,-,-,-,-,-,.,.
CCSc1nc2ccccc2n1C(=O)/C=C\c1ccc(OC)c(OC)c1,-,-,-,100,-,100,52

# Assay outcomes deposited in PubChem by several laboratories.
